Screens: PubChem, several laboratories
Most compounds without a hit are left out; they make up all but 2.8% or so of the library.
Yeast life ext: compounds extending yeast replicative lifespan, primary screen, S. cerevisiae, OD615; inhibition of the nicotinamide effect, % at 10 µM; S. cerevisiae growth with nicotinamide; deaD strain in restrictive glucose medium; 130,000 compounds, 0.68% hits; AID 775, 2007;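 active = inhibition above a set limit, placed 3 SD over the median of all compounds, cut at about 26% in these data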
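Test system: DeaD-strain S. cerevisiae / Buffer or medium: restrictive glucose medium / Also added: nicotinamide 1.5 mM / Doses: one concentration, 10 µM, DMSO 0.25% / Schedule: 48 h at 30 °C / Signal: OD615 measurement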
TNAP inh no acc: human TNAP enzyme inhibitors, primary screen, biochemical, luminescent, no phosphate acceptor, uHTS; purified TNAP, CDP-star luminescence, 30 min; AID 1012, 2008; Alkaline phosphatase, tissue-nonspecific isozyme (Homo sapiens), P05186; 200,000 compounds, 0.26% hits; inhibition, % at 20 µM;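 active = tissue-nonspecific alkaline phosphatase inhibition above about 50% at 20 µM in the single-dose screen, limit read from the data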
Target sequence (P05186 whole entry, looked up): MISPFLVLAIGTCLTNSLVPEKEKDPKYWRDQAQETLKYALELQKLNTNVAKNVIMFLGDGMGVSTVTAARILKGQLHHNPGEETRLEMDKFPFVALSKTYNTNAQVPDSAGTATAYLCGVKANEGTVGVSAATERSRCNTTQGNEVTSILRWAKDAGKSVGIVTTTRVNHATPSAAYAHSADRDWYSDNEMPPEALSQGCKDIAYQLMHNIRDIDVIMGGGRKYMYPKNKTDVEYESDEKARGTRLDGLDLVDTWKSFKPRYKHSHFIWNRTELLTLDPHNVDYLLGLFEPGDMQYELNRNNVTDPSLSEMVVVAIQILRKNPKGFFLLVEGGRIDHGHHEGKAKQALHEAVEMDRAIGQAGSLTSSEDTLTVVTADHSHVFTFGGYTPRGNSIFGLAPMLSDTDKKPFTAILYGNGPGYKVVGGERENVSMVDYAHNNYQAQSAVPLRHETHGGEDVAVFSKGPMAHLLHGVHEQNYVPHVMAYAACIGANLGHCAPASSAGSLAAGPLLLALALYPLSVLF
TNAP act hi DEA: TNAP activators at high phosphate acceptor level, primary screen, biochemical, luminescence, uHTS. purified TNAP, CDP-star luminescence, 1 M DEA, 30 min; active compounds read high; 0 = EDTA background, 1 = DMSO-only activity. activation factor at 20 µM. Alkaline phosphatase, tissue-nonspecific isozyme (Homo sapiens), P05186. 200,000 tested, under 10 active;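 active = activation factor at least 2 at 20 µM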
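Measured by: Luminescent substrate turnover signal | Test system: Human TNAP | Input: TNAP 1/800 final | Dosing: 20 µM single point | Schedule: 30 min, room temperature | Controls: EDTA wells as negative control, DMSO wells as positive control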
Yeast growth inh: growth inhibitors of yeast BB579 in restrictive medium, primary screen, yeast lifespan-shortening project, S. cerevisiae; OD615, 48 h; inhibition, % at 10 µM; 140,000 compounds, 0.51% hits; AID 804, 2007;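 active = inhibition above a set limit, 3 SD over the mean compound inhibition, cut at about 44% in these data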
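Test system: S. cerevisiae DeaD strain BB579 yeast; Medium: restrictive CSMM-D medium; Compound: one dose, 10 µM compound with 0.25% DMSO; Incubation: 4 h cell preincubation, 48 h compound exposure, 30 °C humidified; Signal: OD at 615 nm; Benchmarks: amphotericin B at 10 µg/mL as positive control.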
TNAP inh hi DEA: human TNAP enzyme inhibitors, primary screen, biochemical, luminescent, high phosphate acceptor level, uHTS. Alkaline phosphatase, tissue-nonspecific isozyme (Homo sapiens), P05186. purified TNAP, CDP-star luminescence, 1 M DEA. inhibition, % at 20 µM. 200,000 compounds, 0.03% hits. AID 1135, 2008;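 active = over 50% inhibition of tissue-nonspecific alkaline phosphatase at 20 µM in the single-dose screen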
RAM inhibit: inhibitors of the yeast RAM network, primary screen, dse1pr::URA3 reporter, 5-FOA selection. S. cerevisiae dse1pr::URA3 reporter, 5-FOA growth OD615, 2 d; analog-sensitive cbk1-as2 kinase mutant strain. inhibition, % at 50 µM. 190,000 compounds, 1.8% hits. AID 868, 2007;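 active = inhibition above a set limit, 3 SD over mean compound inhibition, cut at about 8.4% in these data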;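 note: inhibition rescues growth on 5-FOA so higher OD means more RAM inhibition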
Large screens that a line does not name were inactive.

COc1ccccc1-c1cc(C(=O)N2CCN(c3ccc(F)cc3)CC2)no1	RAM inhibit 9.4
CCOC(=O)CN(c1ccccn1)S(=O)(=O)c1ccc(OC)cc1	none (no result: Yeast life ext, Yeast growth inh)
O=C(CNC(=O)c1ccc(-c2ccccc2)cc1)OCc1c(F)cccc1Cl	none
CCOc1ccc(NS(=O)(=O)c2ccc3ncsc3c2)cc1	none (no result: Yeast life ext, Yeast growth inh)
COc1ccc(OC)c2[nH]c(=O)c(CCNC(=O)c3cccs3)cc12	none (no result: Yeast life ext, Yeast growth inh)
COc1ccccc1Nc1ncnc2ccccc12	none
CC(=O)C1=C(C)NC(SCC(=O)c2ccc(Cl)cc2)=C(C#N)C1CC(C)C (stereo unspecified)	RAM inhibit 9.1
CCOC(=O)C(C)/C(C)=N\Nc1ccc([N+](=O)[O-])cc1[N+](=O)[O-] (stereo unspecified)	none (no result: Yeast life ext, Yeast growth inh)
CC(C)OC(=O)n1c(=S)oc2ccccc21	none
CC(C)Cc1cc(C(=O)N2CCC(N3CCC(C(=O)NC4CC4)CC3)CC2)n[nH]1	TNAP inh no acc 92 (no result: Yeast life ext, Yeast growth inh)
CC(OC(=O)c1ccc(S(=O)(=O)N(C)c2ccccc2)cc1)C(=O)NCCC1=CCCCC1 (stereo unspecified)	RAM inhibit 8.8
O=C(N/N=C/C=C\c1ccco1)c1cccs1	none (no result: Yeast life ext, Yeast growth inh)
O=C1c2ccc(Oc3ccc([N+](=O)[O-])cc3)cc2C(=O)N1c1ccncc1	none (no result: Yeast life ext, Yeast growth inh)
COC(=O)C1=C(COc2ccccc2)NC(=O)NC1c1ccc(Br)cc1 (stereo unspecified)	none
N#Cc1ccc(-c2cccnc2)nc1SCc1ccc(Cl)cc1Cl	none
Cn1c2ccccc2c(=O)c2c(=O)n(C3CCCCCC3)c(C3CCCCC3)nc21	Yeast life ext 26
Cc1ccc(C(=O)NCCSC2CCCCC2)cc1S(=O)(=O)Nc1ccccc1	RAM inhibit 11.3
CCOC(=O)/C(=N\Nc1ccccc1)c1csc(Nc2ccc(C)cc2)n1	RAM inhibit 10
O=S(=O)(c1ccccc1)N1CCN=C1SCc1ccc(Cl)cc1	none (no result: Yeast life ext, Yeast growth inh)
CC(C)C(=O)Nc1nnc(SCC(=O)NCc2cccs2)s1	none
ClC(Cl)(c1nnnn1-c1ccccc1)c1nnnn1-c1ccccc1	Yeast life ext 50
CCCCCCCCCCC(=O)NNC(=O)c1c(O)c2ccccc2n(CC)c1=O	RAM inhibit 8.8 (no result: Yeast life ext, Yeast growth inh)
COc1ccc(C(=O)OCC(=O)Nc2cc(C)c(C)cc2[N+](=O)[O-])cc1	none
CC(C)Cc1cc(C(=O)N2CCC(N3CCC(C(=O)N4CCOCC4)CC3)CC2)n[nH]1	TNAP inh no acc 88 (no result: Yeast life ext, Yeast growth inh)
Cc1cc([N+](=O)[O-])nn1CCCC(=O)Nc1cc(Oc2ccccc2)cc([N+](=O)[O-])c1	RAM inhibit 10
CCCSC1=N/C(=C\c2ccc3c(c2)OCO3)C(=O)S1	RAM inhibit 10
COc1ccc(CNC(=O)[C@H](C)[C@@H]2C[C@@]2(C)[C@@H](NC(=O)OCc2ccccc2)c2ccccc2)cc1OC	none
Cc1ccc(C(=O)O/N=C/c2c(N3CCOCC3)n(C)c3ccccc23)cc1	Yeast growth inh 63.9
Cc1ccc2[nH]c3c(c2c1)CCc1cn[nH]c1-3	Yeast growth inh 92
CCOc1cc(/C=N/NC(=O)C(=O)N2CCCC2)ccc1O	none (no result: Yeast life ext, Yeast growth inh)
Cc1cccc(OC(=O)n2c(=S)oc3cc(Cl)ccc32)c1	Yeast life ext 64
COc1cccc(NC(=O)Nc2ccc(C(C)(C)C)cc2)c1	RAM inhibit 9.9 (no result: Yeast life ext, Yeast growth inh)
COc1cc(C=C(c2nc3ccccc3s2)c2nc3ccccc3s2)ccc1O	none
O=C(Nc1ccccc1Cl)ON=C1c2ccccc2-c2ccccc21	none
Cc1ccc(C(=O)CN(C(=O)c2ccc(Cl)cc2)N2C(=O)c3ccccc3C2=O)cc1	none
